How the values were obtained:
[1] = Half life in C57BL/6 mouse at 40 mg/kg, po formulated in 0.1% SLS; format: ADME, organism-based; set-up: dose 40 mg/kg, route oral; settings: in vivo
Method in brief: (§1)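 Female C57BL/6 mice, single 40 mg/kg oral gavage; three mice per time point; plasma at 30 min to 24 h, LC-MS; noncompartmental parameters reported as means.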

[2] = Tmax in C57BL/6 mouse at 40 mg/kg, po formulated in 0.1% SLS; format: ADME, organism-based; set-up: dose 40 mg/kg, route oral; settings: in vivo; method in brief: as §1
[3] = Cmax in C57BL/6 mouse at 40 mg/kg, po formulated in 0.1% SLS; format: ADME, organism-based; set-up: dose 40 mg/kg, route oral; settings: in vivo; method in brief: as §1
[4] = AUC (0 to infinity) in C57BL/6 mouse at 40 mg/kg, po formulated in 0.1% SLS; format: ADME, organism-based; set-up: time infinity, dose 40 mg/kg, route oral; settings: plasma
[5] = Elimination half life in Sprague-Dawley rat at 5 mg/kg, iv; format: ADME, organism-based; set-up: dose 5 mg/kg, route intravenous; settings: in vivo, read-out: beta t1/2 (converted)
Method in brief: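 Male Sprague-Dawley rats (n = 3), single 5 mg/kg iv dose as solution in PEG300/DMSO 50:50; plasma sampled 0.083–24 h, LC-MS bioanalysis; noncompartmental analysis, means.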

[6] = Tmax in Sprague-Dawley rat at 20 mg/kg, po; format: ADME, organism-based; set-up: dose 20 mg/kg, route oral; settings: in vivo
[7] = AUC (0 to infinity) in Sprague-Dawley rat at 20 mg/kg, po; format: ADME, organism-based; set-up: time infinity, dose 20 mg/kg, route oral; settings: plasma
[8] = Permeability across apical to basolateral side in human Caco2 cells incubated for 1 hr at 37 degC by HPLC-MS/MS method; format: ADME, cell-based; settings: Caco-2
Method in brief: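 TC7 (Caco-2 subclone) monolayer; 10 μM compound in 1% DMSO in HBSS-MES pH 6.5 on apical donor side, basolateral receiver pH 7.4; shaken 1 h at 37 °C; receiver sampled, HPLC-MS/MS; duplicate means.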

[9] = system: Mycobacterium tuberculosis; assay: Antitubercular activity against Mycobacterium tuberculosis H37Rv incubated at 37 degC for 14 days in presence of 40% human serum by microplate alamar blue assay; format: functional; settings: 336 h
Method in brief: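 This is the MABA run in 7H9 broth containing 40% human serum. Compounds were 2-fold serially diluted, and wells were inoculated with H37Rv at 2 × 10⁵ CFU/mL. Incubation was at 37 °C for 14 days, then Alamar Blue was added. MIC was the lowest concentration preventing the blue-to-pink colour change.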

[10] = Distribution coefficient, log D of the compound between n-octanol and PBS buffer at pH 7.4 incubated for 1 hr by shake flask method; format: physicochemical
Method in brief: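 Partition between n-octanol and PBS pH 7.4 after 1 h shaking at room temperature; phases analysed by HPLC with photodiode detection; logD = log10 of organic/aqueous amount.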

[11] = system: Mycobacterium tuberculosis; assay: Antitubercular activity against Mycobacterium tuberculosis Erdman ATCC 35801 infected in C57BL/6 mouse assessed as viable bacterial load in lung at 200 mg/kg/day through gavage 5 days per week for 4 weeks starting on 10th day post-infection (reference value: 6.49 +/- 0.10 log10CFU/lung); format: functional
Salmonella typhimurium [12] = assay: Toxicity in Salmonella typhimurium TA100 assessed as compound level per well causing cytotoxicity at 0.25 to 240 ug/well in absence of rat liver S9 fraction; format: organism-based; settings: salmonella enterica subsp. enterica serovar typhimurium
Method in brief: (§2)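 MicroAmes: strains preincubated with or without Aroclor-induced rat liver S9, duplicate wells, six concentrations 0.25–250 μg equivalents/well; DMSO vehicle, 4-nitroquinoline-N-oxide (−S9) and 2-aminoanthracene (+S9) positive controls; revertant colonies counted; cytotoxicity noted as reduced revertants or background lawn; precipitation recorded.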

Salmonella typhimurium [13] = assay: Mutagenicity in Salmonella typhimurium TA100 assessed as mean revertant colonies at 0.25 to 240 ug/well in absence of rat liver S9 fraction; format: toxicity, organism-based; settings: salmonella enterica subsp. enterica serovar typhimurium; method in brief: as §2

SMILES: O=C1C2=Nc3ccccc3CN2c2ccc(Cl)cc21
- half-life [1]: 3.08 h
- Tmax [2]: 1 h
- Cmax [3]: 0.197 µg/mL
- AUC(0-inf) [4]: 1.4 µg·h/mL
- half-life [5]: 1.42 h
- Tmax [6]: 2 h
- AUC(0-inf) [7]: 0.3 µg·h/mL
- Papp A→B at 1 h [8]: 608 nm/s
- MIC [9]: 0.125 mg/L
- logD at 1 h [10]: 3.37
- log10cfu [11]: 6.58
- Activity (Salmonella typhimurium [12]): >= 2.5 ug
- Activity (Salmonella typhimurium [13]): Non-toxic

Reference: ChEMBL document CHEMBL2346548, “Design, synthesis, and structure-activity relationship studies of tryptanthrins as antitubercular agents” (J Nat Prod, 2013)
